Measurements published in ChEMBL document CHEMBL1833940, “Discovery of 3-(2,6-dichloro-3,5-dimethoxy-phenyl)-1-{6-[4-(4-ethyl-piperazin-1-yl)-phenylamino]-pyrimidin-4-yl}-1-methyl-urea (NVP-BGJ398), a potent and selective inhibitor of the fibroblast growth factor receptor family of receptor tyrosine kinase” (J Med Chem, 2011).
The source made the active and inactive calls. The calls are words filed in the database; no cut-off is given here.

Key:
SW780 = experiment: Antiproliferative activity against human SW780 cells overexpressing wild type FGFR3 after 72 hrs; assay type: functional, cell-based; conditions: SW780, 72 h
In short: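 Bladder cancer lines from ATCC or DSMZ were seeded in 96-well plates (RT4, RT112 at 8500 cells/well; others at 5000 cells/well) in growth medium. Compound dilutions or DMSO were added 24 h later and incubated 72 h. Cells were fixed with glutaraldehyde, stained with 0.05% methylene blue and eluted with 3% HCl, then OD650 nm was read.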

[1] = target: Mitogen-activated protein kinase 14 (Homo sapiens, UniProt Q16539); experiment: Inhibition of recombinant p38alpha
Chain of Mitogen-activated protein kinase 14 (Q16539 whole entry): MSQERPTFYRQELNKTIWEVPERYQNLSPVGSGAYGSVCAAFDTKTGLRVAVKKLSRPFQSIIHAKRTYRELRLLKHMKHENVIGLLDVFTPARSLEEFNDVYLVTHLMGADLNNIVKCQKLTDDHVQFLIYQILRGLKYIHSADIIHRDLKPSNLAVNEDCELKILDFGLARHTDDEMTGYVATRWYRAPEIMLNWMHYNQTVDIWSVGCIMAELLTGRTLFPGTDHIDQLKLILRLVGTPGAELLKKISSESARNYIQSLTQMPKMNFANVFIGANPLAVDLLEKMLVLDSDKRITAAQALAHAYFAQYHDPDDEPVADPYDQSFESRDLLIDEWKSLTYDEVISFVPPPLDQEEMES
In short: (§1)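 Purified recombinant kinases under optimized conditions with peptide substrates. ATP was set at each kinase's Km. Phosphorylation was read by microfluidic mobility-shift separation of substrate and product; IC50 determined.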

[2] = target: Serine/threonine-protein kinase pim-2 (Homo sapiens, UniProt Q9P1W9); experiment: Inhibition of recombinant PIM2; in short: as §1
Tumour [3] = experiment: Dose normalized AUC in tumor of RT112/luc1 cells implanted athymic nude mouse at 5 mg/kg, iv by LC/MS/MS analysis; assay type: ADME, organism-based, Neoplasm; parameters: dose 5 mg/kg, route intravenous; conditions: in vivo
In short: (§2)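 Female athymic nude mice carried subcutaneous RT112/luc1 tumors (5×10^6 cells, 50% Matrigel; about 300–400 mm3). Dosing was either 5 mg/kg iv by tail vein in NMP/PEG200 (1:9) or 20 mg/kg oral suspension in PEG300/D5W (2:1). Groups of mice (n = 4) were sacrificed at 0.083–24 h. Plasma and tumor levels were measured by LC-MS/MS (LOQ 5 ng/mL, 10 ng/g).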

[4] = target: Serine/threonine-protein kinase PLK1 (Homo sapiens, UniProt P53350); experiment: Inhibition of recombinant PLK1; in short: as §1
Chain of Serine/threonine-protein kinase PLK1 (P53350 whole entry): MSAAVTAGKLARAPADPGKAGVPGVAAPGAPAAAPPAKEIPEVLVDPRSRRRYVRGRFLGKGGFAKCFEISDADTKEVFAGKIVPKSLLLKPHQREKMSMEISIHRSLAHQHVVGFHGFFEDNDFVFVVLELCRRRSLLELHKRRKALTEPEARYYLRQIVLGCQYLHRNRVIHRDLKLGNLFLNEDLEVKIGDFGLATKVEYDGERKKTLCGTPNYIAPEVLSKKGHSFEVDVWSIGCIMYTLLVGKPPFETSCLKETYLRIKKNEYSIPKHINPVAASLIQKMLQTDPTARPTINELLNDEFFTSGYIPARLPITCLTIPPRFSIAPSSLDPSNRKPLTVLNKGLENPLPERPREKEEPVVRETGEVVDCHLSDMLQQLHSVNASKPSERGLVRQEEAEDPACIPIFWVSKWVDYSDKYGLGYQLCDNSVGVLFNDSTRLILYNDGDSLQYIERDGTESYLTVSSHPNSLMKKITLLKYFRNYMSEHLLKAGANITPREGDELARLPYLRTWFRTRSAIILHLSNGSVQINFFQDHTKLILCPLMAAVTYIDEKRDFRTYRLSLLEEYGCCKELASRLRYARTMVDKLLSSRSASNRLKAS

Cytochrome P450 2C9 = Cytochrome P450 2C9 (Homo sapiens, UniProt P11712); experiment: Inhibition of CYP2C9 using MFC as substrate; assay type: ADME
Chain of Cytochrome P450 2C9 (P11712 whole entry, canonical isoform): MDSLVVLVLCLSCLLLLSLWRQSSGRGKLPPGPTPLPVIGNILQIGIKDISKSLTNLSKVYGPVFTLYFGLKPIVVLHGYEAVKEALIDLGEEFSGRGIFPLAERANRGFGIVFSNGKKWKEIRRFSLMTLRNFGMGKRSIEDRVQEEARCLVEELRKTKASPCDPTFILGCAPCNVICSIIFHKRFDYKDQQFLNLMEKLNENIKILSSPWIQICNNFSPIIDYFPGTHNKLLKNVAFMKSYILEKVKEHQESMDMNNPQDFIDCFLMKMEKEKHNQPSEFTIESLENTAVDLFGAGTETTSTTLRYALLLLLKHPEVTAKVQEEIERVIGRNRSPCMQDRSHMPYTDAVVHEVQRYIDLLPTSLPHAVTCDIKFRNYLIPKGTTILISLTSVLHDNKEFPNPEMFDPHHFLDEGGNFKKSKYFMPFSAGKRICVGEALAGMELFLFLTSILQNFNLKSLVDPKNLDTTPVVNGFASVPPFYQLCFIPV
In short: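 Human CYP450 inhibition was measured with isoform-specific fluorogenic probe substrates: CEC for 1A2 and 2C19, MFC for 2C9, AMMC for 2D6. Incubation was at 37 °C with an NADPH-regenerating system in 384-well format. Metabolite was quantified by fluorescence, and IC50 was obtained by curve fitting.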

[5] = target: RAC-alpha serine/threonine-protein kinase (Homo sapiens, UniProt P31749); experiment: Inhibition of recombinant PKBalpha; in short: as §1
Chain of RAC-alpha serine/threonine-protein kinase (P31749 whole entry): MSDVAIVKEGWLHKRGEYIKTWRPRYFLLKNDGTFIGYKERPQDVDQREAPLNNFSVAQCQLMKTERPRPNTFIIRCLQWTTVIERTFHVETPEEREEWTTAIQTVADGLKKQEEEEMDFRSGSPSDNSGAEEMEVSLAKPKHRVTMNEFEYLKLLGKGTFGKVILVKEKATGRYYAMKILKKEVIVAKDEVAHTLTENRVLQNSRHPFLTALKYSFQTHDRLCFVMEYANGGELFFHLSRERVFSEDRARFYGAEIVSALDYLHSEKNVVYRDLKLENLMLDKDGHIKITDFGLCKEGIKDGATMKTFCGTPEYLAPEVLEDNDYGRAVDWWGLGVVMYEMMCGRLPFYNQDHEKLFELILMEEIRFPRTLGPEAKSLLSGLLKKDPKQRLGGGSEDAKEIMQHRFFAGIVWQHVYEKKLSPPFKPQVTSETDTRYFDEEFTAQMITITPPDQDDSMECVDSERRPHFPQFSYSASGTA

[6] = target: Tyrosine-protein kinase Lyn (Homo sapiens, UniProt P07948); experiment: Inhibition of recombinant LYN kinase
Chain of Tyrosine-protein kinase Lyn (P07948 whole entry): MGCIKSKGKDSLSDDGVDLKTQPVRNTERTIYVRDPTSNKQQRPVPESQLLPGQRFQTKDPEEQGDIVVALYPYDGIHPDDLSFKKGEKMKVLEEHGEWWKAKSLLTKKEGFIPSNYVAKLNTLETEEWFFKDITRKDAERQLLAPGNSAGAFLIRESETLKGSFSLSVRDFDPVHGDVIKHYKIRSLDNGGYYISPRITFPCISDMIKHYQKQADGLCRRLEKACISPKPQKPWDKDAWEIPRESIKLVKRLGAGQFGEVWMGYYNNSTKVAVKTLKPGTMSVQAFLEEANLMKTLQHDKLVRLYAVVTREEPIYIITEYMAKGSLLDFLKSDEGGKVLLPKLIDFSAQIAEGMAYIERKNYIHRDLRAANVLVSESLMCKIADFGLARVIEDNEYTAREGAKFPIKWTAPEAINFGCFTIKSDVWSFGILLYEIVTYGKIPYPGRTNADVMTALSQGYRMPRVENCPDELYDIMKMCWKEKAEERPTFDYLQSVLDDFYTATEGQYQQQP
In short: (§3)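 Purified recombinant kinases under optimized conditions, with peptide substrates and ATP at each kinase's Km. Phosphorylation was read out by microfluidic mobility shift, and IC50 values were obtained.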

[7] = target: Tyrosine-protein kinase receptor UFO (Homo sapiens, UniProt P30530); experiment: Inhibition of recombinant AXL; in short: as §3
[8] = target: Tyrosine-protein kinase Mer (Homo sapiens, UniProt Q12866); experiment: Inhibition of recombinant MER; in short: as §3
Chain of Tyrosine-protein kinase Mer (Q12866 whole entry): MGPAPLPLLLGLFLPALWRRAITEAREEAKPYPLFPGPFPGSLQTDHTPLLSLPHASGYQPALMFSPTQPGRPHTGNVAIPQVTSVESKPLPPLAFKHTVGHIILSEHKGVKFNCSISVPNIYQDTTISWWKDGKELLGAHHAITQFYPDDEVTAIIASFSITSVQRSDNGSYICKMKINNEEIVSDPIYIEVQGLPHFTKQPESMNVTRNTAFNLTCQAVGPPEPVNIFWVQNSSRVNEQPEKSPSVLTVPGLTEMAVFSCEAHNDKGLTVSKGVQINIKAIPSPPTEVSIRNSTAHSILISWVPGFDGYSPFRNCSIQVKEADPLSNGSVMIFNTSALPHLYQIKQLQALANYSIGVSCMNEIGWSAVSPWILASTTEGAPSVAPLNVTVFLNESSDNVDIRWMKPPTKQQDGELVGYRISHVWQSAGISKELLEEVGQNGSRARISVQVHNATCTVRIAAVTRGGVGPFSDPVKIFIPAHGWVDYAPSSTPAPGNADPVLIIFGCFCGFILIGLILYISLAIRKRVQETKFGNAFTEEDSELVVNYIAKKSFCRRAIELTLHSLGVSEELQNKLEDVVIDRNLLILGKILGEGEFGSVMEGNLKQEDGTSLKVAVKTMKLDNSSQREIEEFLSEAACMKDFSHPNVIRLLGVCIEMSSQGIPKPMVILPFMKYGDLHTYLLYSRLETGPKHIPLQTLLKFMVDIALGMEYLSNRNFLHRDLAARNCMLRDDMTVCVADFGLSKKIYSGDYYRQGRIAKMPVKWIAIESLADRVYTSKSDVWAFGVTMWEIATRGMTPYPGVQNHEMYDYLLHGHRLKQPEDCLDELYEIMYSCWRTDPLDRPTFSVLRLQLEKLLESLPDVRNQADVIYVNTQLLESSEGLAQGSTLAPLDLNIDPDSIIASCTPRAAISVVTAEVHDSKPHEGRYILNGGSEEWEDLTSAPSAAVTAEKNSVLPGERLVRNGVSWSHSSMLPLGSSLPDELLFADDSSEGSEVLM

[9] = Oral bioavailability RT112/luc1 cells implanted athymic nude mouse; assay type: ADME, organism-based; conditions: in vivo
In short: (§4)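 Female athymic nude mice carrying subcutaneous RT112/luc1 tumors (ca. 300–400 mm3). Dosing was 5 mg/kg iv by tail vein in NMP/PEG200 (1:9) or 20 mg/kg by oral gavage as a suspension in PEG300/D5W (2:1). Groups (n = 4) were sacrificed from 0.083 to 24 h. Plasma and tumor were measured by LC-MS/MS (LOQ 5 ng/mL, 10 ng/g). Noncompartmental analysis used the linear trapezoidal AUC; F was calculated from dose-normalized AUC.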

Rattus norvegicus = experiment: Inhibition of FGFR autophosphorylation in RT112 tumor bearing nude rowett rat assessed as decrease in pFRS2 concentration at 8.51 mg/kg, po administered as a single dose after 16 hrs by Western blot analysis; assay type: functional, organism-based; parameters: dose 8.51 mg/kg
In short: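 RT112 subcutaneous xenografts in female nude Rowett rats (n = 4). Single oral gavage of the monophosphate salt at 4.25 or 8.51 mg/kg (free base equivalents) in acetic acid–acetate buffer pH 4.6/PEG300 (1:1). Tumors were collected at time points up to 24 h, frozen, homogenized and lysed. Western blots probed pFRS2(Tyr196) and pMAPK, with total FRS2, total MAPK or β-tubulin as loading controls.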

Tumour [10] = experiment: Drug uptake in tumour of nude Rowett rat bearing human RT112 cells at 4.25 mg/kg, po administered as a single dose after 3 hrs by LC-MS/MS analysis; assay type: ADME, organism-based, Neoplasm, RT-112; parameters: dose 4.25 mg/kg, route oral; conditions: in vivo
In short: (§5)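 Nude Rowett rats bearing subcutaneous RT112 tumors (n = 4) received a single gavage of monophosphate salt at 4.25 or 8.51 mg/kg free base in acetate buffer pH 4.6/PEG300. Tumors were collected at intervals after dosing, frozen and homogenized in an equal volume of ice-cold PBS. Compound levels were measured by LC-MS/MS (LOQ 3 ng/mL).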

[11] = target: Protein kinase C alpha type (Homo sapiens, UniProt P17252); experiment: Inhibition of recombinant PKCalpha; in short: as §1
Plasma [12] = experiment: Dose normalized AUC in plasma of RT112/luc1 cells implanted athymic nude mouse at 5 mg/kg, iv by LC/MS/MS analysis; assay type: ADME, organism-based; parameters: dose 5 mg/kg, route intravenous; conditions: in vivo; in short: as §2
[13] = Inhibition of recombinant PKA
In short: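 Purified recombinant kinases with peptide substrates and ATP at each kinase's Km. Read-out was microfluidic mobility shift.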

[14] = Half life in tumor of RT112/luc1 cells implanted in athymic nude mouse at 5 mg/kg, iv by LC/MS/MS analysis; assay type: ADME, organism-based, Neoplasm; parameters: dose 5 mg/kg, route intravenous; in short: as §2
[15] = Plasma clearance in RT112/luc1 cells implanted athymic nude mouse at 5 mg/kg, iv by LC/MS/MS analysis; assay type: ADME, organism-based; parameters: dose 5 mg/kg, route intravenous; in short: as §4
[16] = target: Glycogen synthase kinase-3 beta (Homo sapiens, UniProt P49841); experiment: Inhibition of recombinant GSK3-beta; in short: as §1
Chain of Glycogen synthase kinase-3 beta (P49841 whole entry): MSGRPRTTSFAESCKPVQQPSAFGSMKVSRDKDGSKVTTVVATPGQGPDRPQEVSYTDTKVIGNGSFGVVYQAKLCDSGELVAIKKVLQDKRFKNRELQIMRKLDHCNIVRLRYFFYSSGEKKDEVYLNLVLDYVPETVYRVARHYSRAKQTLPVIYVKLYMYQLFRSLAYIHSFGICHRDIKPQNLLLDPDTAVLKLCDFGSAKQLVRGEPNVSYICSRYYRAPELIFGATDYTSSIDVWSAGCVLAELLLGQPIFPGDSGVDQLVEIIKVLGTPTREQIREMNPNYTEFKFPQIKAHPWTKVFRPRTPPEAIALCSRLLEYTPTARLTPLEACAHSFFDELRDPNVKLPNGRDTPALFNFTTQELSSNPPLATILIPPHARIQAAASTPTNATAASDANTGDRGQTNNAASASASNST

[17] = target: Phosphatidylinositol 3-kinase catalytic subunit type 3 (Homo sapiens, UniProt Q8NEB9); experiment: Inhibition of recombinant VPS34 by luminescent kinase assay
Chain of Phosphatidylinositol 3-kinase catalytic subunit type 3 (Q8NEB9 whole entry): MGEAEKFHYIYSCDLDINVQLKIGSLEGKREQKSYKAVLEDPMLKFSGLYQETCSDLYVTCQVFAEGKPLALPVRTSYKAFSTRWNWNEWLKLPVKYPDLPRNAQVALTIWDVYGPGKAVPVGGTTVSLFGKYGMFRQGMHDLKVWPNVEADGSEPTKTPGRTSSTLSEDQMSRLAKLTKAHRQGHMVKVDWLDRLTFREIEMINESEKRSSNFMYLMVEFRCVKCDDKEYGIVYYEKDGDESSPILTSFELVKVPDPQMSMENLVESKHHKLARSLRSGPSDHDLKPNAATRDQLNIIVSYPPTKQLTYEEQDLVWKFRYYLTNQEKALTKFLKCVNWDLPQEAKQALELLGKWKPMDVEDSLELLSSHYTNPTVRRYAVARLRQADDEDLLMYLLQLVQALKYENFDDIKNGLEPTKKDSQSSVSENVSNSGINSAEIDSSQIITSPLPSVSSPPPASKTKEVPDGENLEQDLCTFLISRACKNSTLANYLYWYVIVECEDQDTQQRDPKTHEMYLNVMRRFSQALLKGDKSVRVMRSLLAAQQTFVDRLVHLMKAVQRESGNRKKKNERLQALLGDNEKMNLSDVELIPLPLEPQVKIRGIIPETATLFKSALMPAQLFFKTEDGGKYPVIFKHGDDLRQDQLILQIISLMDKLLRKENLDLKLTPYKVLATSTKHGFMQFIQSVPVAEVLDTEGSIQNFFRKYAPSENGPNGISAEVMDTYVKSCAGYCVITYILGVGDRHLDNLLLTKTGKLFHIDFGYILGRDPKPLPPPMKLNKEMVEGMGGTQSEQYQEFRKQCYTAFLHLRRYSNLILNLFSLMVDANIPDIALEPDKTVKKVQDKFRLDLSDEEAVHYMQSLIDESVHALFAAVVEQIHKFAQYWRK

Tumour [18] = experiment: Cmax in tumor of RT112/luc1 cells implanted athymic nude mouse at 5 mg/kg, iv by LC/MS/MS analysis; assay type: ADME, organism-based, Neoplasm; parameters: dose 5 mg/kg, route intravenous; conditions: in vivo; in short: as §2
Plasma [19] = experiment: Dose normalized AUC in plasma of RT112/luc1 cells implanted athymic nude mouse at 20 mg/kg, po by LC/MS/MS analysis; assay type: ADME, organism-based; parameters: dose 20 mg/kg, route oral; conditions: in vivo; in short: as §2
[20] = Half life in tumor of RT112/luc1 cells implanted athymic nude mouse at 20 mg/kg, po by LC/MS/MS analysis; assay type: ADME, organism-based, Neoplasm; parameters: dose 20 mg/kg, route oral; in short: as §2
Mus musculus = experiment: Antiangiogenic activity in FVB mouse agar chamber model assessed as inhibition of VEGF-induced angiogenesis at 10 to 50 mg/kg, po administered for 4 days; assay type: functional, organism-based
In short: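 Female FVB mice implanted subcutaneously with perfluoroalkoxy-Teflon chambers holding 0.8% agar with 20 U/mL heparin, with or without dog VEGF 2 μg/mL or bFGF 0.3 μg/mL. Oral dosing at 10, 30, 50 mg/kg/day in 10% NMP/PEG300 (5 mL/kg), started before implantation and continued 3 days. Capsules were removed 24 h after the last dose. Readout was capsule weight and Tie-2 by ELISA, as % inhibition against vehicle and no-growth-factor background.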

[21] = target: Cyclin-dependent kinase 1 (Homo sapiens, UniProt P06493); experiment: Inhibition of recombinant CDK1; in short: as §1
Tumour [22] = experiment: Drug uptake in tumor of nude rowett rat bearing human RT112 cells at 4.25 mg/kg, po administered as a single dose after 7 hrs by LC-MS/MS analysis; assay type: ADME, organism-based, Neoplasm, RT-112; parameters: dose 4.25 mg/kg, route oral; conditions: in vivo; in short: as §5

IC50 (SW780): 0.032 µM | IC50 [1]: > 10 µM | IC50 [2]: > 10 µM | AUC/dose (Tumour [3]): 4.8 nmol·h/g | IC50 [4]: > 10 µM | IC50 (Cytochrome P450 2C9): > 10 µM | IC50 [5]: > 10 µM | IC50 [6]: 0.3 µM | IC50 [7]: > 10 µM | IC50 [8]: > 10 µM | bioavailability [9]: 32% | Drug uptake (Tumour [10]): 0.83 nmol/g | IC50 [11]: > 10 µM | AUC/dose (Plasma [12]): 0.6 µM·h | IC50 [13]: > 10 µM | half-life [14]: 6.7 h | clearance [15]: 55 mL/min/kg | IC50 [16]: > 10 µM | IC50 [17]: > 10 µM | Cmax (Tumour [18]): 1.68 nmol/g | AUC/dose (Plasma [19]): 0.18 µM·h | half-life [20]: 13 h | IC50 [21]: > 10 µM | Drug uptake (Tumour [22]): 0.65 nmol/g
SMILES: CCN1CCN(c2ccc(Nc3cc(N(C)C(=O)Nc4c(Cl)c(OC)cc(OC)c4Cl)ncn3)cc2)CC1.O=P(O)(O)O [INFIGRATINIB PHOSPHATE]
inhibition (Rattus norvegicus): Active | inhibition (Mus musculus): inactive
